In ChEMBL document CHEMBL2434922, “Microwave assisted synthesis of dihydrobenzo[4,5]imidazo[1,2-a]pyrimidin-4-ones; synthesis, in vitro antimicrobial and anticancer activities of novel coumarin substituted dihydrobenzo[4,5]imidazo[1,2-a]pyrimidin-4-ones” (2013):
Values after ≈ are worked out from the molar mass of the structure shown.

Tests used:
Type in all cases: functional
Penicillium chrysogenum = assay: Antifungal activity against Penicillium chrysogenum assessed as growth inhibition after 48 to 72 hrs by broth microdilution method
Fusarium oxysporum = assay: Antifungal activity against Fusarium oxysporum assessed as growth inhibition after 48 to 72 hrs by broth microdilution method
Aspergillus flavus = assay: Antifungal activity against Aspergillus flavus assessed as growth inhibition after 48 to 72 hrs by broth microdilution method
Aspergillus fumigatus = assay: Antifungal activity against Aspergillus fumigatus assessed as growth inhibition after 48 to 72 hrs by broth microdilution method
Aspergillus niger = assay: Antifungal activity against Aspergillus niger assessed as growth inhibition after 48 to 72 hrs by broth microdilution method
Candida albicans = assay: Antifungal activity against Candida albicans assessed as growth inhibition after 48 to 72 hrs by broth microdilution method
[1] = Cytotoxicity against mouse Daltons ascitic lymphoma cells assessed as dead cells at 100 ug/ml after 3 hrs by trypan blue exclusion assay relative to control
Summary of the method: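 DAL cells (0.2 mL, 10⁶ cells/mL) mixed with ice-cold PBS pH 7.4 and compound (100 µg/mL), held at 37 °C under 5% CO₂ for 3 h. Aliquot then stained with 0.4% trypan blue in normal saline for 5–15 min at room temperature. Live and dead cells counted in a Neubauer chamber; % dead = dead/(dead+live) × 100.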

Pseudomonas aeruginosa = assay: Antibacterial activity against Pseudomonas aeruginosa assessed as growth inhibition after 18 hrs by broth microdilution method
Klebsiella pneumoniae = assay: Antibacterial activity against Klebsiella pneumoniae assessed as growth inhibition after 18 hrs by broth microdilution method
Escherichia coli = assay: Antibacterial activity against Escherichia coli assessed as growth inhibition after 18 hrs by broth microdilution method
Streptococcus mutans = assay: Antibacterial activity against Streptococcus mutans assessed as growth inhibition after 18 hrs by broth microdilution method
Enterococcus faecalis = assay: Antibacterial activity against Enterococcus faecalis assessed as growth inhibition after 18 hrs by broth microdilution method
Staphylococcus aureus = assay: Antibacterial activity against Staphylococcus aureus assessed as growth inhibition after 18 hrs by broth microdilution method

SMILES	MIC (Penicillium chrysogenum) [µg/mL]	MIC (Fusarium oxysporum) [µg/mL]	MIC (Aspergillus flavus) [µg/mL]	MIC (Aspergillus fumigatus) [µg/mL]	MIC (Aspergillus niger) [µg/mL]	MIC (Candida albicans) [µg/mL]	mortality at 100 µg/mL [1] [%]	MIC (Pseudomonas aeruginosa) [µg/mL]	MIC (Klebsiella pneumoniae) [µg/mL]	MIC (Escherichia coli) [µg/mL]	MIC (Streptococcus mutans) [µg/mL]	MIC (Enterococcus faecalis) [µg/mL]	MIC (Staphylococcus aureus) [µg/mL]
OC(Cn1cncn1)(Cn1cncn1)c1ccc(F)cc1F [FLUCONAZOLE]	8 (≈ 26.1 µM)	8 (≈ 26.1 µM)	8 (≈ 26.1 µM)	8 (≈ 26.1 µM)	8 (≈ 26.1 µM)	16 (≈ 52.2 µM)							
Cc1cc(C)c2oc(=O)cc(Cn3c4ccccc4n4c(=O)cc(C(F)(F)F)nc34)c2c1	0.2 (≈ 0.455 µM)	0.2 (≈ 0.455 µM)	3.12 (≈ 7.1 µM)	1.6 (≈ 3.64 µM)	3.12 (≈ 7.1 µM)	50 (≈ 114 µM)	78	100 (≈ 228 µM)	100 (≈ 228 µM)	100 (≈ 228 µM)	0.2 (≈ 0.455 µM)	0.4 (≈ 0.91 µM)	100 (≈ 228 µM)
CC(C)c1cc(O)n2c(n1)nc1ccccc12	0.2 (≈ 0.88 µM)	0.4 (≈ 1.76 µM)	1.6 (≈ 7.04 µM)	1.6 (≈ 7.04 µM)	25 (≈ 110 µM)	3.12 (≈ 13.7 µM)	57	12.5 (≈ 55 µM)	100 (≈ 440 µM)	12.5 (≈ 55 µM)	25 (≈ 110 µM)	0.2 (≈ 0.88 µM)	100 (≈ 440 µM)
CC(C)c1cc(=O)n2c3ccccc3n(Cc3cc(=O)oc4ccc(Cl)cc34)c2n1	0.4 (≈ 0.953 µM)	0.2 (≈ 0.476 µM)	1.6 (≈ 3.81 µM)	0.8 (≈ 1.91 µM)	12.5 (≈ 29.8 µM)	50 (≈ 119 µM)	88	100 (≈ 238 µM)	100 (≈ 238 µM)	100 (≈ 238 µM)	12.5 (≈ 29.8 µM)	0.4 (≈ 0.953 µM)	100 (≈ 238 µM)
COc1ccc2oc(=O)cc(Cn3c4ccccc4n4c(=O)cc(C(F)(F)F)nc34)c2c1	0.4 (≈ 0.906 µM)	0.2 (≈ 0.453 µM)	3.12 (≈ 7.07 µM)	6.25 (≈ 14.2 µM)	25 (≈ 56.6 µM)	50 (≈ 113 µM)	58	> 100	100 (≈ 227 µM)	100 (≈ 227 µM)	12.5 (≈ 28.3 µM)	0.4 (≈ 0.906 µM)	100 (≈ 227 µM)
CC(C)c1cc(=O)n2c3ccccc3n(Cc3cc(=O)oc4ccc(F)cc34)c2n1	0.4 (≈ 0.992 µM)	0.2 (≈ 0.496 µM)	1.6 (≈ 3.97 µM)	0.8 (≈ 1.98 µM)	1.6 (≈ 3.97 µM)	25 (≈ 62 µM)	81	100 (≈ 248 µM)	100 (≈ 248 µM)	100 (≈ 248 µM)	0.8 (≈ 1.98 µM)	0.4 (≈ 0.992 µM)	100 (≈ 248 µM)
COc1ccc2oc(=O)cc(Cn3c4ccccc4n4c(=O)cc(C(C)C)nc34)c2c1	0.8 (≈ 1.93 µM)	0.2 (≈ 0.481 µM)	0.8 (≈ 1.93 µM)	0.8 (≈ 1.93 µM)	50 (≈ 120 µM)	25 (≈ 60.2 µM)	62	> 100	100 (≈ 241 µM)	100 (≈ 241 µM)	3.16 (≈ 7.61 µM)	0.4 (≈ 0.963 µM)	100 (≈ 241 µM)
O=c1cc(C(F)(F)F)nc2[nH]c3ccccc3n12	0.4 (≈ 1.58 µM)	0.2 (≈ 0.79 µM)	0.8 (≈ 3.16 µM)	0.8 (≈ 3.16 µM)	6.25 (≈ 24.7 µM)	1.6 (≈ 6.32 µM)	80	100 (≈ 395 µM)	100 (≈ 395 µM)	100 (≈ 395 µM)	50 (≈ 197 µM)	0.2 (≈ 0.79 µM)	100 (≈ 395 µM)
O=c1cc(-c2ccc(C(F)(F)F)cc2)nc2[nH]c3ccccc3n12	0.2 (≈ 0.607 µM)	0.2 (≈ 0.607 µM)	1.6 (≈ 4.86 µM)	1.6 (≈ 4.86 µM)	100 (≈ 304 µM)	6.25 (≈ 19 µM)	79	> 100	> 100	> 100	> 100	0.2 (≈ 0.607 µM)	> 100
O=c1[nH]cc(F)c(=O)[nH]1 [FLUOROURACIL]							88						
